# In the library only some 4.8% were active in any assay of this set; here they are far more common.
# Pyk2 oligo antag: antagonists of human Pyk2 oligomerization | Q14289 | Q293 cells, Pyk2 FERM NanoBiT luminescence; stronger effect = lower value | z-score (the deposit names both 25 µM and 10 µM) | 99,000 compounds, 0.83% hits;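 active = Z-score of -3 or lower, scaled per plate to the spread of control and sample wells; inactive = z-score above -3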;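 note: negative z-score means lost luminescence so less FERM oligomerization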
# ERa coact inh: ER-alpha (human) coactivator binding inhibition; TR-FRET ER-alpha LBD / SRC-1 peptide, estradiol-bound; inhibition, % at 25.6 µM; 86,000 compounds, 1.7% hits; AID 629; in the data active = inhibition above about 50%;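 note: 0% = receptor plus peptide control and 100% = peptide only without receptor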
# RORA act: activators of human nuclear receptor RORA; P35398; CHO-K1 Gal4-RORA LBD luciferase reporter, luminescence; percent increase over mock-subtracted basal signal; activation, % at 10 µM; 65,000 compounds, 1.5% hits; AID 560;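 active = activation above the mean of all tested compounds plus 3 SD, cut at about 49% in these data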;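 note: 0% = DMSO-treated RORA cells and 100% = added signal equal to DMSO minus mock-transfected cells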
# Target sequence (P35398 whole entry, looked up, the tested form may be a part): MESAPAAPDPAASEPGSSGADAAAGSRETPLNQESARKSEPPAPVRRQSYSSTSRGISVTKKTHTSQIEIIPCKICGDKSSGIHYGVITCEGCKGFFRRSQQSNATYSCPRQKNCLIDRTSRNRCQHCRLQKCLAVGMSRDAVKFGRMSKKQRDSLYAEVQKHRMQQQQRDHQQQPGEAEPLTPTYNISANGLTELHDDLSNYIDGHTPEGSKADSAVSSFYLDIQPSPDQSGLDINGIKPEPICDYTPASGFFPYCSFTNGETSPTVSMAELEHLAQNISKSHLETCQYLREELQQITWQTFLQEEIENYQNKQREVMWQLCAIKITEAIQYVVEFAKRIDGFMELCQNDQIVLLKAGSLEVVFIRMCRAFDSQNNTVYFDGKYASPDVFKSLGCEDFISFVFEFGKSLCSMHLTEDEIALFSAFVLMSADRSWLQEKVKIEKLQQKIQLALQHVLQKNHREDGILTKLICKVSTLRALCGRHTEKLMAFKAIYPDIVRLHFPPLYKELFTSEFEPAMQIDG
# ERa SRC1 pot: enhances coactivator binding to human estrogen receptor alpha; P03372; TR-FRET ERalpha-LBD/SRC-Cy5 coactivator binding, 2 h; 100 = basal binding, no effect; coactivator binding (% of control), % at 25.6 µM; 86,000 compounds, 1.3% hits; AID 639; in the data active = activity above about 200%;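 note: binding measured in presence of low estradiol as agonist stimulus; 0% = peptide alone without receptor and 100% = receptor with peptide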
# ERb coact inh: blocks coactivator binding to human estrogen receptor beta. Q92731. TR-FRET ER-beta LBD / SRC1-Cy5 peptide binding; receptor agonist-loaded with 1 µM estradiol. inhibition, % at 25.6 µM. 86,000 compounds, 1.3% hits. AID 633;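 active = compounds whose percent inhibition of the receptor-coactivator binding signal exceeds about 50% in the single-dose screen, limit read from the data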;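 note: 0% = receptor plus peptide wells without compound and 100% = peptide-only wells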
# SF-1 act: activates the human nuclear receptor SF-1 | Q13285 | CHO-K1 Gal4-SF-1 LBD luciferase reporter; % increase over DMSO SF-1-specific signal | activation, % at 10 µM | 65,000 compounds, 1.9% hits | AID 522;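 active = activation above the mean activation of all tested compounds plus 3 SD, cut at about 50% in these data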
#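 Material: Gal4–SF-1 LBD one-hybrid luciferase reporter in CHO-K1 cells | Amount: 4,000 cells per well | Compound dosing: 10 µM single point, 1% DMSO | Schedule: 20 h compound treatment, 37 °C | Measured by: SteadyLite luciferase luminescence | Evaluation: Percent activation versus DMSO | Control set: DMSO-treated SF-1-transfected cells as negative, DMSO-treated mock-transfected cells lacking SF-1 as background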
# * = called active by the depositor; · = no result shown; [ ] = remark or other dose.
SMILES,Pyk2 oligo antag,ERa coact inh,RORA act,ERa SRC1 pot,ERb coact inh,SF-1 act
COC(=O)c1ccc(-c2ccco2)n1Cc1nc(-c2ccc(OC)c(OC)c2)oc1C,-0.57,70.1*[fluorescence artefact?],-12.3,98.3,66.6*[fluorescence artefact?],5.4
COc1ccc(C(=O)Nc2nc3ccccc3[nH]2)cc1OC,0.17,2.0,18.4,125.5,-2.2,50.2*
O=C(Nc1nc2n(n1)C(c1ccccc1)CC(c1ccc(Cl)cc1)N2)c1ccco1 (configuration not stated),-1.64,7.9,23.0,96.6,-4.3,5.6
COCCOC(=O)c1c(C)oc2ccc(NS(=O)(=O)c3ccc(C(=O)O)cc3)cc12,-0.37,39.0,-5.9,49.2,53.7*[fluorescence artefact?],-8.1
Cc1cc(NS(=O)(=O)c2ccc(NC(=O)c3cc(-c4cccnc4)nc4ccc(Cl)cc34)cc2)no1,-1.92,·,·,·,·,·
Cc1ccc(C)c(Nc2c([N+](=O)[O-])cc(C(=O)N3CC(=O)Nc4ccccc43)cc2[N+](=O)[O-])c1,-3.05*,·,·,·,·,·
Cc1ccc(-c2ccc(/C=N/N3C(=O)C4C5C=CC(CC5)C4C3=O)o2)c([N+](=O)[O-])c1 (configuration not stated),-0.2,1.6,·,104.4,3.4,·
Cc1nn(Cc2ccccc2)c(C)c1NC(=O)CSc1nc(-c2ccccc2)nc2c1cnn2-c1ccccc1,0.38,72.4*[fluorescence artefact?],·,150.0,36.8,·
NC(=O)c1ccc([N+](=O)[O-])cc1SCc1ccccc1,0.58,39.3,·,54.4,53.3*[fluorescence artefact?],·
O=C1NC(c2ccc3c(c2)OCO3)Nc2ccccc21 (configuration not stated),-0.22,2.0,62.9*,98.8,0.9,71.9*
Cc1ccc2nc(-c3ccc(NC(=O)c4ccco4)cc3)[nH]c2c1,-1.5,59.1*[fluorescence artefact?],31.0,175.7,36.3,50.1*
c1coc(-c2nnc3sc(Cc4cccs4)nn23)c1,0.27,86.5*[fluorescence artefact?],18.6,49.3,67.1*,-0.1
Cc1ccccc1NC(=O)c1ccc(F)c(S(=O)(=O)N2CCN(c3ccccn3)CC2)c1,-0.97,-11.8,-3.2,108.2,2.6,-3.5
CC(C)(C)c1ccc(OCc2nc(-c3ccccn3)no2)c(Br)c1,-1.56,-2.2,67.1*,78.3,0.7,71.1*
C=CCn1c(SCC(=O)c2cc(C)n(C(C)COC)c2C)nc2sc(C)c(C)c2c1=O (configuration not stated),-0.62,-8.6,-7.8,97.5,-4.7,-4.2
COCC(=O)Nc1nc2n(n1)C(c1ccc(OC)cc1)CC(c1ccc(OC)cc1)N2 (configuration not stated),-1,3.3,-14.6,117.2,-5.2,0.0
CC(C)C(=O)Nc1cccc(C(=O)OCC(=O)c2ccc(Cl)cc2Cl)c1,-3.54*,·,·,·,·,·
c1ccc2c(-c3nnc(SCc4cn5ccccc5n4)o3)c[nH]c2c1,-0.42,6.5,·,83.2,10.7,·
CCOc1ccc2nc(NC(=O)c3cnccn3)sc2c1,-0.35,13.9,85.8*,142.6,12.2,19.3
CSC(=NC1CCCCC1)NS(=O)(=O)c1ccccc1,-1.27,0.8,-3.9,108.3,-1.6,-9.1
c1cnc2c(OCc3nc4ccccc4[nH]3)cccc2c1,-0.2,-38.8,82.3*,102.7,-9.0,65.1*
O=C(CSc1nc2ccccc2o1)Nc1cc(C(F)(F)F)ccc1N1CCOCC1,-1.21,·,·,·,·,·
Cc1ccc(C(C)C)c(OCCNC(=S)Nc2cccc3ccccc23)c1,-0.76,·,·,·,·,·
Cc1cc(C)n2nc(SCn3nnc4ccccc4c3=O)nc2n1,0.29,18.8,9.3,117.1,23.2,4.7
CSc1ccccc1NC(=O)CN(c1ccccc1)S(=O)(=O)N(C)C,-1.07,8.8,-0.1,91.3,14.6,12.6
SMILES,Pyk2 oligo antag,ERa coact inh,RORA act,ERa SRC1 pot,ERb coact inh,SF-1 act
O=C1COc2ccc(OCc3ccc(F)cc3)cc21,0.55,18.1,78.3*,102.6,-1.1,7.9
Cc1ccc(N2C(=O)CSC2c2ccccn2)cc1Cl (configuration not stated),-0.63,-5.5,·,103.6,1.9,·
CC(C)Cn1c(SCc2nc3ccccc3c(=O)[nH]2)nc2ccccc2c1=O,-1.79,·,·,·,·,·
Cc1cc2ncc(-c3ccc(Cl)cc3)c(N)n2n1,·,-5.5,34.6,107.9,-9.3,55.4*
NC(=O)c1ccc2c(c1)OCCO2,1.33,8.1,-4.6,121.2,21.4,18.2
Cc1onc(-c2c(F)cccc2Cl)c1C(=O)Nc1nnc(-c2ccccc2)s1,-3.06*,8.1,·,105.3,3.5,·
C=CCn1c(-c2cccn(Cc3ccc(Cl)cc3Cl)c2=O)n[nH]c1=S,3.17,·,·,·,·,·
COCCSc1ccccc1C(=O)Nc1cccnc1,-0.32,0.6,·,68.1,-12.2,·
Nc1cc(C(=O)O)ccc1Nc1ccccc1,0.53,·,22.4,·,·,20.4
